Laboratory results: ChEMBL document CHEMBL1131382, “Structure-activity relationship of new growth inhibitors of Trypanosoma cruzi” (J Med Chem, 1998)

Columns and labels:
Trypanosoma cruzi [1] = experiment: Concentration required to inhibit proliferation of the epimastigote form of Trypanosoma cruzi; type: functional, organism-based
Outline: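 T. cruzi epimastigotes (Y strain) at 28 °C in brain–heart infusion (37 g/L) with hemin (20 mg/L) and 10% newborn calf serum; inoculum (2–3) × 10⁶ cells/mL, 1 mL. Drugs at 1, 10, 50 and 100 μg/mL, each in quadruplicate, with a drug-free control. Growth read as absorbance at 600 nm; percent inhibition from the change in absorbance of drug-treated versus control cultures between start and end.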

Trypanosoma cruzi [2] = experiment: Growth inhibition of the intracellular Trypanosoma cruzi was measured by counting percentage of myoblasts with Trypanosoma cruzi parasite after time gap of 72 hr at the concentration of 1.0 ug/mL; type: functional
Trypanosoma cruzi [3] = experiment: Growth inhibition of the intracellular Trypanosoma cruzi was measured by counting percentage of myoblasts with Trypanosoma cruzi parasite after time gap of 48 hr (with out compound); type: functional
Trypanosoma cruzi [4] = experiment: Growth inhibition of the intracellular Trypanosoma cruzi was measured by no. of parasites per 100 myoblasts (T. cruzi ) after 72 hr at the concentration of 1.0 (ug/mL); type: functional
Trypanosoma cruzi [5] = experiment: Growth inhibition of the intracellular Trypanosoma cruzi was measured by no. of parasites per 100 myoblasts (T. cruzi ) after 48 hr at the concentration of 0.5 (ug/mL); type: functional
Trypanosoma cruzi [6] = experiment: Growth inhibition of the intracellular Trypanosoma cruzi was measured by counting percentage of myoblasts with Trypanosoma cruzi parasite after 48 hr at the concentration of 0.1 (ug/mL); type: functional
Trypanosoma cruzi [7] = experiment: Growth inhibition of the intracellular Trypanosoma cruzi was measured by counting percentage of myoblasts with Trypanosoma cruzi parasite after 48 hr at the concentration of 1.0 (ug/mL); type: functional
Trypanosoma cruzi [8] = experiment: Growth inhibition of the intracellular Trypanosoma cruzi was measured by no. of parasites per 100 myoblasts (T. cruzi ) after 72 hr at the concentration of 0.5 (ug/mL); type: functional
Trypanosoma cruzi [9] = experiment: Growth inhibition of the intracellular Trypanosoma cruzi was measured by no. of parasites per 100 myoblasts (T. cruzi ) after time gap of 48 hr at the concentration of 5.0 ug/mL; type: functional
Trypanosoma cruzi [10] = experiment: Growth inhibition of the intracellular Trypanosoma cruzi was measured by no. of parasites per 100 myoblasts (T. cruzi ) after time gap of 24 hr (with out compound); type: functional
Trypanosoma cruzi [11] = experiment: Growth inhibition of the intracellular Trypanosoma cruzi was measured by counting percentage of myoblasts with Trypanosoma cruzi parasite after time gap of 72h( absence of compound); type: functional
Trypanosoma cruzi [12] = experiment: Growth inhibition of the intracellular Trypanosoma cruzi was measured by no. of parasites per 100 myoblasts (T. cruzi ) after time gap of 72 hr at the concentration of 2.5 ug/mL; type: functional
Trypanosoma cruzi [13] = experiment: Growth inhibition of the intracellular Trypanosoma cruzi was measured by counting percentage of myoblasts with Trypanosoma cruzi parasite after 48 hr at the concentration of 0.5 (ug/mL); type: functional
Trypanosoma cruzi [14] = experiment: Growth inhibition of the intracellular Trypanosoma cruzi was measured by counting percentage of myoblasts with Trypanosoma cruzi parasite after time gap of 72 hr at the concentration of 2.5 ug/mL; type: functional
Trypanosoma cruzi [15] = experiment: Growth inhibition of the intracellular Trypanosoma cruzi was measured by no. of parasites per 100 myoblasts (T. cruzi ) after 72 hr (absence of compound); type: functional
Trypanosoma cruzi [16] = experiment: Growth inhibition of the intracellular Trypanosoma cruzi was measured by no. of parasites per 100 myoblasts (T. cruzi ) after time gap of 72 hr at the concentration of 5.0 ug/mL; type: functional
Trypanosoma cruzi [17] = experiment: Growth inhibition of the intracellular Trypanosoma cruzi was measured by no. of parasites per 100 myoblasts (T. cruzi ) after 72 hr at the concentration of 0.1 (ug/mL); type: functional
Trypanosoma cruzi [18] = experiment: Growth inhibition of the intracellular Trypanosoma cruzi was measured by no. of parasites per 100 myoblasts (T. cruzi ) after time gap of 72 hr at the concentration of 1.0 ug/mL; type: functional
Trypanosoma cruzi [19] = experiment: Growth inhibition of the intracellular Trypanosoma cruzi was measured by counting percentage of myoblasts with Trypanosoma cruzi parasite after 48 hr (absence of compound); type: functional
Trypanosoma cruzi [20] = experiment: Growth inhibition of the intracellular Trypanosoma cruzi was measured by counting percentage of myoblasts with Trypanosoma cruzi parasite after time gap of 48 hr at the concentration of 2.5 ug/mL; type: functional
Trypanosoma cruzi [21] = experiment: Growth inhibition of the intracellular Trypanosoma cruzi was measured by counting percentage of myoblasts with Trypanosoma cruzi parasite after 72 hr at the concentration of 0.1 (ug/mL); type: functional
Trypanosoma cruzi [22] = experiment: Growth inhibition of the intracellular Trypanosoma cruzi was measured by counting no. of parasites per 100 myoblasts (T. cruzi ) after 48 hr (absence of compound); type: functional
Trypanosoma cruzi [23] = experiment: Growth inhibition of the intracellular Trypanosoma cruzi was measured by no. of parasites per 100 myoblasts (T. cruzi ) after time gap of 48 hr at the concentration of 2.5 ug/mL; type: functional
Trypanosoma cruzi [24] = experiment: Growth inhibition of the intracellular Trypanosoma cruzi was measured by counting percentage of myoblasts with Trypanosoma cruzi parasite after time gap of 24 hr (with out compound); type: functional
Trypanosoma cruzi [25] = experiment: Growth inhibition of the intracellular Trypanosoma cruzi was measured by counting percentage of myoblasts with Trypanosoma cruzi parasite after 24 hr (absence of compound); type: functional
Trypanosoma cruzi [26] = experiment: Growth inhibition of the intracellular Trypanosoma cruzi was measured by no. of parasites per 100 myoblasts (T. cruzi ) after time gap of 72 hr (absence of compound); type: functional
Trypanosoma cruzi [27] = experiment: Growth inhibition of the intracellular Trypanosoma cruzi was measured by counting percentage of myoblasts with Trypanosoma cruzi parasite after 72 hr (absence of compound); type: functional
Trypanosoma cruzi [28] = experiment: Growth inhibition of the intracellular Trypanosoma cruzi was measured by no. of parasites per 100 myoblasts (T. cruzi ) after time gap of 48 hr at the concentration of 1.0 ug/mL; type: functional
Trypanosoma cruzi [29] = experiment: Growth inhibition of the intracellular Trypanosoma cruzi was measured by counting percentage of myoblasts with Trypanosoma cruzi parasite after 72 hr at the concentration of 0.5 (ug/mL); type: functional
Trypanosoma cruzi [30] = experiment: Growth inhibition of the intracellular Trypanosoma cruzi was measured by no. of parasites per 100 myoblasts (T. cruzi ) after time gap of 48 hr (with out compound); type: functional
Trypanosoma cruzi [31] = experiment: Growth inhibition of the intracellular Trypanosoma cruzi was measured by counting percentage of myoblasts with Trypanosoma cruzi parasite after time gap of 48 hr at the concentration of 5.0 ug/mL; type: functional
Trypanosoma cruzi [32] = experiment: Growth inhibition of the intracellular Trypanosoma cruzi was measured by counting percentage of myoblasts with Trypanosoma cruzi parasite after 72 hr at the concentration of 1.0 (ug/mL); type: functional
Trypanosoma cruzi [33] = experiment: Growth inhibition of the intracellular Trypanosoma cruzi was measured by no. of parasites per 100 myoblasts (T. cruzi ) after 48 hr at the concentration of 1.0 (ug/mL); type: functional
Trypanosoma cruzi [34] = experiment: Growth inhibition of the intracellular Trypanosoma cruzi was measured by counting percentage of myoblasts with Trypanosoma cruzi parasite after time gap of 72 hr at the concentration of 5.0 ug/mL; type: functional
Trypanosoma cruzi [35] = experiment: Growth inhibition of the intracellular Trypanosoma cruzi was measured by counting no. of parasites per 100 myoblasts (T. cruzi ) after 24 h (absence of compound); type: functional
Trypanosoma cruzi [36] = experiment: Growth inhibition of the intracellular Trypanosoma cruzi was measured by no. of parasites per 100 myoblasts (T. cruzi ) after 48 hr at the concentration of 0.1 (ug/mL); type: functional
Trypanosoma cruzi [37] = experiment: Growth inhibition of the intracellular Trypanosoma cruzi was measured by counting percentage of myoblasts with Trypanosoma cruzi parasite after time gap of 48 hr at the concentration of 1.0 ug/mL; type: functional

C/C=C/Oc1ccc(Oc2ccccc2)cc1
IC50 (Trypanosoma cruzi [1]): > 440 µM

CCOC(=S)SCCOc1ccc(Oc2ccccc2)cc1
IC50 (Trypanosoma cruzi [1]): 41.9 µM

Brc1ccc(Oc2ccc(OCCOC3CCCCO3)cc2)cc1 (stereo not given)
IC50 (Trypanosoma cruzi [1]): 85 µM

C=CCOc1ccc(Oc2ccccc2)cc1Cl
IC50 (Trypanosoma cruzi [1]): > 250 µM

C=CCOc1ccc(Oc2ccccc2)cc1
IC50 (Trypanosoma cruzi [1]): 221 µM

CC(C)COC(=O)SCCOc1ccc(Oc2ccccc2)cc1
IC50 (Trypanosoma cruzi [1]): 19.1 µM

CCSC(=O)SCCOc1ccc(Oc2ccccc2)cc1
IC50 (Trypanosoma cruzi [1]): 37.7 µM

N#CSCCOc1ccc(Cc2ccccc2)cc1
IC50 (Trypanosoma cruzi [1]): 13.4 µM

C=CCOc1ccc(Oc2ccc(Br)cc2)cc1
IC50 (Trypanosoma cruzi [1]): > 250 µM

C=CCOc1ccc(Cl)cc1Cl
IC50 (Trypanosoma cruzi [1]): 282 µM

c1ccc(COc2ccc(OCCOC3CCCCO3)cc2)cc1 (stereo not given)
IC50 (Trypanosoma cruzi [1]): 121 µM

Clc1cc(Oc2ccccc2)ccc1OCCOC1CCCCO1 (stereo not given)
IC50 (Trypanosoma cruzi [1]): 143 µM

C=CCOc1ccc(Oc2ccccc2)cc1I
IC50 (Trypanosoma cruzi [1]): 91 µM

C=CCOc1ccc(Oc2ccc([N+](=O)[O-])cc2)cc1
IC50 (Trypanosoma cruzi [1]): 230 µM

CCOC(=O)SCCOc1ccc(Oc2ccccc2)cc1
IC50 (Trypanosoma cruzi [1]): 15.1 µM

C=CCOc1ccc(Oc2ccccc2)cc1[N+](=O)[O-]
IC50 (Trypanosoma cruzi [1]): 185 µM

Brc1cc(Oc2ccccc2)ccc1OCCOC1CCCCO1 (stereo not given)
IC50 (Trypanosoma cruzi [1]): 67 µM

C=CCSC(=S)OCCOc1ccc(Oc2ccccc2)cc1
IC50 (Trypanosoma cruzi [1]): 96.1 µM

N#CSCCCOc1ccc(Oc2ccccc2)cc1
IC50 (Trypanosoma cruzi [1]): 3.5 µM

c1ccc(Cc2ccc(OCCOC3CCCCO3)cc2)cc1 (stereo not given)
IC50 (Trypanosoma cruzi [1]): 282 µM

C=CCOc1ccc(Oc2ccc(Cl)cc2)cc1
IC50 (Trypanosoma cruzi [1]): > 250 µM

C=CCOc1ccc(Oc2ccccc2)cc1NC(C)=O
IC50 (Trypanosoma cruzi [1]): 97 µM

c1ccc(Oc2ccc(OCC3CS3)cc2)cc1 (stereo not given)
IC50 (Trypanosoma cruzi [1]): 3.9 µM

C=CCOc1ccc(Oc2ccc(C(=O)c3ccccc3)cc2)cc1
IC50 (Trypanosoma cruzi [1]): > 330 µM

N#CSCCOc1ccc(Oc2ccccc2)cc1
Myoblasts with parasites (Trypanosoma cruzi [2]): 16.3% | Myoblasts with parasites (Trypanosoma cruzi [3]): 31.5% | R (Trypanosoma cruzi [4]): 63.5% | R (Trypanosoma cruzi [5]): 98% | Myoblasts with parasites (Trypanosoma cruzi [6]): 22% | Myoblasts with parasites (Trypanosoma cruzi [7]): 19.3% | R (Trypanosoma cruzi [8]): 124.5% | R (Trypanosoma cruzi [9]): 48% | R (Trypanosoma cruzi [10]): 85% | Myoblasts with parasites (Trypanosoma cruzi [11]): 24.8% | R (Trypanosoma cruzi [12]): 76.3% | Myoblasts with parasites (Trypanosoma cruzi [13]): 18.3% | Myoblasts with parasites (Trypanosoma cruzi [14]): 17% | R (Trypanosoma cruzi [15]): 578.5% | R (Trypanosoma cruzi [16]): 28% | R (Trypanosoma cruzi [17]): 238% | IC50 (Trypanosoma cruzi [1]): 2.2 µM | R (Trypanosoma cruzi [18]): 85.5% | Myoblasts with parasites (Trypanosoma cruzi [19]): 21.5% | Myoblasts with parasites (Trypanosoma cruzi [20]): 20.3% | Myoblasts with parasites (Trypanosoma cruzi [21]): 15.5% | R (Trypanosoma cruzi [22]): 239.5% | R (Trypanosoma cruzi [23]): 57% | Myoblasts with parasites (Trypanosoma cruzi [24]): 38% | Myoblasts with parasites (Trypanosoma cruzi [25]): 26% | R (Trypanosoma cruzi [26]): 733.5% | Myoblasts with parasites (Trypanosoma cruzi [27]): 27.5% | R (Trypanosoma cruzi [28]): 59.3% | Myoblasts with parasites (Trypanosoma cruzi [29]): 12.5% | R (Trypanosoma cruzi [30]): 270.5% | Myoblasts with parasites (Trypanosoma cruzi [31]): 19.8% | Myoblasts with parasites (Trypanosoma cruzi [32]): 15% | R (Trypanosoma cruzi [33]): 69.3% | Myoblasts with parasites (Trypanosoma cruzi [34]): 8.3% | R (Trypanosoma cruzi [35]): 91.8% | R (Trypanosoma cruzi [36]): 218% | Myoblasts with parasites (Trypanosoma cruzi [37]): 20.5%

CCSC(=O)OC/C=C(\C)CCC=C(C)C
IC50 (Trypanosoma cruzi [1]): 298 µM

Clc1ccc(OCCOC2CCCCO2)c(Cl)c1 (stereo not given)
IC50 (Trypanosoma cruzi [1]): 93 µM

C=CCOc1ccc(Oc2ccccc2)cc1Br
IC50 (Trypanosoma cruzi [1]): 182 µM

N#CSCCOc1ccc(OCc2ccccc2)cc1
IC50 (Trypanosoma cruzi [1]): 8.1 µM

C=CCOc1ccc(Sc2ccccc2)cc1
IC50 (Trypanosoma cruzi [1]): 324 µM

CCSC(=O)OC/C=C(\C)CCC1OC1(C)C (stereo not given)
IC50 (Trypanosoma cruzi [1]): > 380 µM

CCNC(=O)SCCOc1ccc(Oc2ccccc2)cc1
IC50 (Trypanosoma cruzi [1]): 17 µM

C=CCOc1ccc(Oc2ccc(C(C)=O)cc2)cc1
IC50 (Trypanosoma cruzi [1]): 300 µM

CC1CS(=O)(=O)CCN1/N=C/c1ccc([N+](=O)[O-])o1 (stereo not given) [NIFURTIMOX]
R (Trypanosoma cruzi [4]): 70.5% | Myoblasts with parasites (Trypanosoma cruzi [7]): 14% | R (Trypanosoma cruzi [15]): 321% | IC50 (Trypanosoma cruzi [1]): 8.6 µM | Myoblasts with parasites (Trypanosoma cruzi [19]): 16.25% | R (Trypanosoma cruzi [22]): 155% | Myoblasts with parasites (Trypanosoma cruzi [25]): 34.5% | Myoblasts with parasites (Trypanosoma cruzi [27]): 20% | Myoblasts with parasites (Trypanosoma cruzi [32]): 12.5% | R (Trypanosoma cruzi [33]): 64.5% | R (Trypanosoma cruzi [35]): 80.25%
